From ChEMBL document CHEMBL1687810, “Oritavancin disrupts membrane integrity of Staphylococcus aureus and vancomycin-resistant enterococci to effect rapid bacterial killing” (2010)
In brackets after ≈: the same amount, converted by molar mass. Activity calls are given as the source filed them.

Columns and labels:
Staphylococcus aureus [1] = test: Increase in membrane permeability in heterogeneous vancomycin-intermediate resistant Staphylococcus aureus ATCC 700698 at 16 ug/mL using SYTO9 staining by fluorimetric assay; type: functional, organism-based
Staphylococcus aureus [2] = test: Bactericidal activity against heterogeneous vancomycin-intermediate resistant Staphylococcus aureus ATCC 700698 at 16 ug/ml within 30 mins; type: functional, organism-based
How it was run: (§1)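 Short-duration time-kill of hVISA ATCC 700698 under conditions similar to the membrane assays, without polysorbate-80, with drug at 4, 8 or 16 μg/ml; viable counts as change in log CFU from time zero over 30 min. Bactericidal defined as ≥3 log CFU decrease; detection limit 200 CFU; three independent experiments.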

Staphylococcus aureus [3] = test: Induction of membrane depolarization in heterogeneous vancomycin-intermediate resistant Staphylococcus aureus ATCC 700698 at 16 ug/mL using DiSC3(5) dye by fluorimetric assay; type: functional, organism-based
Staphylococcus aureus [4] = test: Antimicrobial activity against heterogeneous vancomycin-intermediate resistant Staphylococcus aureus ATCC 700698; type: functional
Enterococcus = test: Antimicrobial activity against vancomycin-resistant Enterococcus; type: functional
Staphylococcus aureus [5] = test: Antimicrobial activity against heterogeneous vancomycin-intermediate resistant Staphylococcus aureus; type: functional
Staphylococcus aureus [6] = test: Induction of membrane depolarization in heterogeneous vancomycin-intermediate resistant Staphylococcus aureus ATCC 700698 using DiSC3(5) dye by fluorimetric assay; type: functional, organism-based
Staphylococcus aureus [7] = test: Antimicrobial activity against vancomycin-resistant Staphylococcus aureus; type: functional
Staphylococcus aureus [8] = test: Bactericidal activity against heterogeneous vancomycin-intermediate resistant Staphylococcus aureus ATCC 700698 assessed as reduction in bacterial count at 16 ug/ml within 30 mins; type: functional; how it was run: as §1
Staphylococcus aureus [9] = test: Bactericidal activity against heterogeneous vancomycin-intermediate resistant Staphylococcus aureus ATCC 700698 assessed as reduction in bacterial count at 4 ug/ml within 30 mins; type: functional; how it was run: as §1
Staphylococcus aureus [10] = test: Bactericidal activity against heterogeneous vancomycin-intermediate resistant Staphylococcus aureus ATCC 700698 assessed as reduction in bacterial count at 8 ug/ml within 30 mins; type: functional; how it was run: as §1
Staphylococcus aureus [11] = test: Antimicrobial activity against vancomycin-intermediate resistant Staphylococcus aureus; type: functional
Staphylococcus aureus [12] = test: Increase in membrane permeability in heterogeneous vancomycin-intermediate resistant Staphylococcus aureus ATCC 700698 using SYTO9 staining by fluorimetric assay; type: functional, organism-based

SMILES | Activity (Staphylococcus aureus [1]) | Activity (Staphylococcus aureus [2]) | Activity (Staphylococcus aureus [3]) | MIC (Staphylococcus aureus [4]) | MIC (Enterococcus) | MIC (Staphylococcus aureus [5]) | Activity (Staphylococcus aureus [6]) | MIC (Staphylococcus aureus [7]) | log10cfu (Staphylococcus aureus [8]) | log10cfu (Staphylococcus aureus [9]) | log10cfu (Staphylococcus aureus [10]) | MIC (Staphylococcus aureus [11]) | Activity (Staphylococcus aureus [12])
CN[C@H](CC(C)C)C(=O)N[C@H]1C(=O)N[C@@H](CC(N)=O)C(=O)N[C@H]2C(=O)N[C@H]3C(=O)N[C@H](C(=O)N[C@H](C(=O)O)c4cc(O)cc(O)c4-c4cc3ccc4O)[C@H](O)c3ccc(c(Cl)c3)Oc3cc2cc(c3O[C@@H]2O[C@H](CO)[C@@H](O)[C@H](O)[C@H]2O[C@H]2C[C@](C)(N)[C@H](O)[C@H](C)O2)Oc2ccc(cc2Cl)[C@H]1O | inactive | inactive | inactive |  |  |  |  |  |  |  |  |  | 
CN[C@H](CC(C)C)C(=O)N[C@H]1C(=O)N[C@@H](CC(N)=O)C(=O)N[C@H]2C(=O)N[C@H]3C(=O)N[C@H](C(=O)N[C@H](C(=O)O)c4cc(O)cc(O)c4-c4cc3ccc4O)[C@H](O[C@H]3C[C@](C)(N)[C@@H](O)[C@H](C)O3)c3ccc(c(Cl)c3)Oc3cc2cc(c3O[C@@H]2O[C@H](CO)[C@@H](O)[C@H](O)[C@H]2O[C@H]2C[C@](C)(N)[C@@H](O)[C@H](C)O2)Oc2ccc(cc2Cl)[C@H]1O [CHLOROEREMOMYCIN] | inactive | inactive | inactive | 1 µg/mL (≈ 0.628 µM) |  |  |  |  |  |  |  |  | 
CN[C@H](CC(C)C)C(=O)N[C@H]1C(=O)N[C@@H](CC(N)=O)C(=O)N[C@H]2C(=O)N[C@H]3C(=O)N[C@H](C(=O)N[C@H](C(=O)O)c4cc(O)cc(O)c4-c4cc3ccc4O)[C@H](O[C@H]3C[C@](C)(N)[C@@H](O)[C@H](C)O3)c3ccc(c(Cl)c3)Oc3cc2cc(c3O[C@@H]2O[C@H](CO)[C@@H](O)[C@H](O)[C@H]2O[C@H]2C[C@](C)(NCc3ccc(-c4ccc(Cl)cc4)cc3)[C@@H](O)[C@H](C)O2)Oc2ccc(cc2Cl)[C@H]1O [ORITAVANCIN] |  |  |  | 1 µg/mL (≈ 0.558 µM) | 0.25 µg/mL (≈ 0.139 µM) | 0.25 µg/mL (≈ 0.139 µM) | Dose-dependent effect | 0.25 µg/mL (≈ 0.139 µM) | >=3 | >=3 | >=3 | 0.25 µg/mL (≈ 0.139 µM) | Dose-dependent effect
